Assay type in all cases: functional
The subject of test [1] is Candida albicans. Nature of the test: Antifungal activity against azole-resistant Candida albicans J2-36 by CLSI M27-A2 microdilution method.
The test system of the next test is Cryptococcus neoformans. Description: Antifungal activity against Cryptococcus neoformans MPU-B by CLSI M27-A2 microdilution method. In a few lines: (§1)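 Broth microdilution per CLSI M27-A2, run in triplicate. Panel: azole-resistant C. albicans J2-36 (resistant to fluconazole, itraconazole, voriconazole), azole-sensitive C. albicans J1-97, C. glabrata J-92, Cryptococcus neoformans MPU-B. Quality control was run on each testing day with reference strains, including C. albicans ATCC 90028.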
A general note: Dilution methods test growth across graded concentrations, often in twofold steps.

The test system of test [2] is Candida albicans. Nature of the test: Antifungal activity against azole-sensitive Candida albicans J1-97 by CLSI M27-A2 microdilution method. In a few lines: as §1
Another test concerns Nakaseomyces glabratus. Description: Antifungal activity against Candida glabrata J 92 by CLSI M27-A2 microdilution method. The essentials: as §1

Molecules are shown by their SMILES. In brackets after ≈: the same amount, converted by molar mass. A value given as a limit tells only on which side of the number the result lay.

By MIC is commonly meant the smallest concentration in the dilution series that meets the test's criterion for growth inhibition. Turning to `C[C@@H]1CC[C@H]2[C@H](C(=O)c3c(O)c(C4(O)CCC(=O)CC4O)c[nH]c3=O)[C@H](C)C=C[C@@H]2C1` (stereo partly specified) [DIDYMELLAMIDE D], the MIC in the test with Candida albicans [1], with Cryptococcus neoformans, against Candida albicans [2] and in the test with Nakaseomyces glabratus was above 25 µg/mL throughout.

On to `C[C@@H]1CC[C@H]2[C@H](C(=O)c3c(O)c(C4(O)C=CC(=O)CC4)c[nH]c3=O)[C@H](C)C=C[C@@H]2C1` (stereo partly specified) [DIDYMELLAMIDE C], for which the MIC in the test on Candida albicans [1], against Cryptococcus neoformans, against Candida albicans [2] and in the test on Nakaseomyces glabratus was above 25 µg/mL each time.

As to `C[C@@H]1CC[C@H]2[C@H](C(=O)c3c(O)c([C@]4(O)CCC(=O)[C@@H]5O[C@@H]54)cn(O)c3=O)[C@H](C)C=C[C@@H]2C1` [DIDYMELLAMIDE A], the MIC came to 3.1 µg/mL (≈ 6.99 µM) against Candida albicans [1], 1.6 µg/mL (≈ 3.61 µM) with Cryptococcus neoformans, 3.1 µg/mL (≈ 6.99 µM) against Candida albicans [2] and 3.1 µg/mL (≈ 6.99 µM) in the test on Nakaseomyces glabratus.

As for `C[C@@H]1CC[C@H]2[C@H](C(=O)c3c(O)c(-c4ccc(O)cc4)c[nH]c3=O)[C@H](C)C=C[C@@H]2C1` [DIDYMELLAMIDE B], the MIC against Candida albicans [1] is above 25 µg/mL; against Cryptococcus neoformans, 6.3 µg/mL (≈ 16 µM); with Candida albicans [2], above 25 µg/mL; against Nakaseomyces glabratus it was above 25 µg/mL.

(Values after ChEMBL document CHEMBL2331076, “Pyridone alkaloids from a marine-derived fungus, Stagonosporopsis cucurbitacearum, and their activities against azole-resistant Candida albicans” (2013).)
